# Assay results: ChEMBL document CHEMBL3297648, “Diterpenoids from the Chinese liverwort Heteroscyphus tener and their antiproliferative effects” (J Nat Prod, 2014)
# Active and inactive are the calls of the source. The calls are words filed in the database; no cut-off is given here.
# What was measured:
# DU-145 [1] = experiment: Increase in H2AX protein expression in human DU145 cells at 20 uM after 2 to 48 hrs by western blot analysis; format: functional, cell-based
# Outline: (§1)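 Cells treated at 20 μM for various times, lysed in RIPA buffer with protease/phosphatase inhibitors, protein quantified by BCA. Equal protein run on 12% SDS-PAGE, transferred to nitrocellulose, blocked 1 h in 5% milk/TBST, primary antibodies overnight at 4 °C, secondary 1:2000 for 45 min, ECL detection on film. GAPDH used as loading control.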
# NCI-H292 = experiment: Antiproliferative activity against human NCI-H292 cells assessed as inhibition of cell viability after 24 hrs by MTT assay; format: functional, cell-based; conditions: NCI-H292, 24 h
# Outline: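 Cells grown to 50–70% confluence (RWPE1 in K-SFM with pituitary extract and EGF; the other lines in RPMI 1640 with 10% FBS), 5% CO2, 37 °C. Treated for 24 h with DMSO vehicle, compounds, or cisplatin as positive control. MTT (5 mg/mL) added for 4 h, formazan dissolved in DMSO, absorbance read at 570 nm. Viability taken relative to untreated cells after blank subtraction, IC50 fitted from % viability, at least three experiments.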
# [2] = Cell cycle arrest in human PC3 cells assessed as accumulation at G0/G1 phase at 10 uM after 24 hrs by propidium iodide staining based flow cytometry (reference value: 66.57%); format: functional; conditions: PC-3
# [3] = Cell cycle arrest in human PC3 cells assessed as accumulation at S phase at 20 uM after 24 hrs by propidium iodide staining based flow cytometry (reference value: 22.07%); format: functional; conditions: PC-3
# [4] = Cell cycle arrest in human PC3 cells assessed as accumulation at G2/M phase at 20 uM after 24 hrs by propidium iodide staining based flow cytometry (reference value: 10.43%); format: functional; conditions: PC-3
# DU-145 [5] = experiment: Cell cycle arrest in human DU145 cells assessed as accumulation at G2/M phase at 10 uM after 24 hrs by propidium iodide staining based flow cytometry (reference value: 10.44%); format: functional
# DU-145 [6] = experiment: Cell cycle arrest in human DU145 cells assessed as accumulation at subG1 phase at 20 uM after 24 hrs by propidium iodide staining based flow cytometry (reference value: 0.28%); format: functional
# DU-145 [7] = experiment: Cell cycle arrest in human DU145 cells assessed as accumulation at G0/G1 phase at 20 uM after 24 hrs by propidium iodide staining based flow cytometry (reference value: 63.34%); format: functional
# [8] = Decrease in cyclin E protein expression in human DU145 cells by western blot analysis; format: functional, cell-based; conditions: DU-145, TDE = time-dependent effect
# Outline: (§2)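 Western blot of cyclin D1, cyclin E, Cdk4 and p21 in PC3 and DU145 lysates. Lysis in RIPA buffer plus protease inhibitors, BCA quantification, 12% SDS-PAGE, nitrocellulose transfer, milk block, primaries overnight at 4 °C, secondary 1:2000 for 45 min, ECL read-out. GAPDH served as loading control.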
# [9] = Decrease in Cdk4 protein expression in human DU145 cells after 2 to 48 hrs by western blot analysis; format: functional, cell-based; conditions: DU-145; outline: as §2
# PC-3 [10] = experiment: Induction of apoptosis in human PC3 cells assessed as early apoptotic cells at 20 uM after 4 hrs by Annexin V-FITC/propidium iodide staining based flow cytometry (reference value: 0.79%); format: functional
# Outline: (§3)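 Cells seeded in 6-well plates for 24 h, then given 20 μM for the stated times. Cells were trypsinized, PBS-washed, stained with annexin V-FITC/PI, and analysed immediately by flow cytometry. Means ± SD of three independent experiments; Student's t test against untreated control.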
# PC-3 [11] = experiment: Induction of apoptosis in human PC3 cells assessed as necrotic cells at 20 uM after 8 hrs by Annexin V-FITC/propidium iodide staining based flow cytometry (reference value: 0.98%); format: functional; outline: as §3
# PC-3 [12] = experiment: Induction of apoptosis in human PC3 cells assessed as early apoptotic cells at 20 uM after 24 hrs by Annexin V-FITC/propidium iodide staining based flow cytometry (reference value: 0.79%); format: functional; outline: as §3
# PC-3 [13] = experiment: Induction of apoptosis in human PC3 cells assessed as necrotic cells at 20 uM after 24 hrs by Annexin V-FITC/propidium iodide staining based flow cytometry (reference value: 0.98%); format: functional; outline: as §3
# DU-145 [14] = experiment: Induction of apoptosis in human DU145 cells assessed as late apoptotic cells at 20 uM after 24 hrs by Annexin V-FITC/propidium iodide staining based flow cytometry (reference value: 1.53%); format: functional; outline: as §3
# DU-145 [15] = experiment: Induction of apoptosis in human DU145 cells assessed as increase in caspase-3 activity using Ac-DEVD-AMC as substrate at 20 uM by fluorometric method; format: functional, cell-based; conditions: TDE = time-dependent effect
# Outline: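 Cells treated with 20 μM for the stated times. Pellets lysed on ice 15 min, spun at 14 000g for 15 min at 4 °C. Supernatant assayed in buffer containing CHAPS, 10% glycerol, 2 mM EDTA, 5 mM DTT for 2 h at 37 °C. Fluorescence read at ex 380/em 440 nm.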
# DU-145 [16] = experiment: Induction of apoptosis in human DU145 cells assessed as cleaved caspase-3 level at 20 uM after 12 hrs by western blot analysis; format: functional, cell-based
# Outline: (§4)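 Cells exposed to 20 μM for the stated times. Lysis in RIPA plus protease inhibitors, BCA protein assay, equal protein on 12% SDS-PAGE, transfer to nitrocellulose. Blocking in 5% milk/TBST 1 h; primary antibodies overnight at 4 °C; secondary 1:2000 for 45 min; ECL detection. GAPDH served as loading control.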
# PC-3 [17] = experiment: Induction of apoptosis in human PC3 cells assessed as PARP cleavage at 20 uM after 12 hrs by western blot analysis; format: functional, cell-based; outline: as §4
# DU-145 [18] = experiment: Induction of apoptosis in human DU145 cells assessed as PARP cleavage at 20 uM after 12 hrs by western blot analysis; format: functional, cell-based; outline: as §4
# PC-3 [19] = experiment: Induction of ROS generation in human PC3 cells at 20 uM after 30 mins to 4 hrs by DCFH-DA staining based flow cytometry; format: functional, cell-based
# Outline: (§5)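 Cells in RPMI 1640 with 10% FBS, 5% CO2, 37 °C, treated at 50−70% confluence (DMSO vehicle). After exposure, cells were loaded with 10 μM DCFH-DA for 30 min at 37 °C, washed, resuspended in PBS, and read at once by flow cytometry. For NAC runs, cells got 5 mM NAC 1 h before compound. ROS reported as ratio relative to untreated control.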
# PC-3 [20] = experiment: Induction of ROS generation in human PC3 cells at 20 uM after 6 hrs by DCFH-DA staining based flow cytometry; format: functional, cell-based; outline: as §5
# PC-3 [21] = experiment: Induction of ROS generation in human PC3 cells at 20 uM pretreated for 1 hr with 5 mM antioxidant NAC measured after 24 hrs by DCFH-DA staining based flow cytometry; format: functional, cell-based; outline: as §5
# DU-145 [22] = experiment: Induction of ROS generation in human DU145 cells at 20 uM pretreated for 1 hr with 5 mM antioxidant NAC measured after 24 hrs by DCFH-DA staining based flow cytometry; format: functional, cell-based; outline: as §5
# PC-3 [23] = experiment: Antiproliferative activity against human PC3 cells assessed as inhibition of cell viability at 20 uM pretreated for 1 hr with 5 mM antioxidant NAC measured after 24 hrs by MTT assay; format: functional, cell-based
# PC-3 [24] = experiment: Induction of DNA damage in human PC3 cells assessed as gamma-H2AX phosphorylation at ser139 at 20 uM by western blot analysis; format: functional, cell-based; conditions: TDE = time-dependent effect; outline: as §1
smiles,measurement,setting,value
C=C[C@@](C)(O)CC[C@@H]1C(C)=CC[C@@H]2C(C)(C)CCC[C@@]12C,Activity,DU-145 [1],inactive
same,IC50,NCI-H292,17.1 µM
same,Activity,[2],73%
same,Activity,[3],4.24%
same,Activity,[4],10.9%
same,Activity,DU-145 [5],8.38%
same,Activity,DU-145 [6],2.82%
same,Activity,DU-145 [7],75.55%
same,inhibition,[8],tde
same,inhibition,[9],Active
same,Activity,PC-3 [10],2.48%
same,Activity,PC-3 [11],2.95%
same,Activity,PC-3 [12],1.61%
same,Activity,PC-3 [13],10.21%
same,Activity,DU-145 [14],15.33%
same,Activity,DU-145 [15],tde
same,Activity,DU-145 [16],Active
same,Activity,PC-3 [17],Active
same,Activity,DU-145 [18],Active
same,Activity,PC-3 [19],Active
same,Activity,PC-3 [20],inactive
same,Activity,PC-3 [21],inactive
same,Activity,DU-145 [22],inactive
same,inhibition,PC-3 [23],inactive
same,Activity,PC-3 [24],tde
